Measurements taken from publication PMC9065685 (Bioorganic Chemistry, 2022).
Values after ≈ are worked out from the molar mass of the structure shown. Values joined by “and” are separate entries in the source; they are usually repeats but may differ in a detail not shown here. Identical values can stand only once.

Columns and labels:
[1] = tested on: Bacillus subtilis; assay: Disc diffusion antibacterial susceptibility test; type: cell-based; conditions: 18 h at 37 °C, mean ± SD, triplicate, NI = No inhibition
Procedure, shortened: (§1)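 Bacteria came from a university microbiology laboratory stock. Colonies were suspended in sterile 0.85% saline and matched to McFarland 0.5, then swabbed evenly onto Mueller-Hinton agar. 6 mm filter-paper discs carrying test compound were laid on the agar. Plates were incubated 18 h at 37 °C and inhibition zone diameters measured in mm. Three repeats, reported as mean ± SD.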

[2] = tested on: Escherichia coli; assay: Disc diffusion antibacterial susceptibility test; type: cell-based; conditions: mean ± SD, triplicate, NI = No inhibition
Procedure, shortened: as §1

[3] = tested on: Salmonella typhi; assay: Disc diffusion antibacterial susceptibility test; type: cell-based; conditions: mean ± SD, triplicate, NI = No inhibition
Procedure, shortened: as §1

[4] = tested on: Pseudomonas aeruginosa; assay: Disc diffusion antibacterial susceptibility test; type: cell-based; conditions: mean ± SD, triplicate, NI = No inhibition
Procedure, shortened: as §1

[5] = tested on: Aspergillus niger; assay: Mycelial growth inhibition; type: cell-based; conditions: 5 days incubation, mean ± SD, triplicate, NI = No inhibition
[6] = tested on: Aspergillus flavus; assay: Mycelial growth inhibition; type: cell-based; conditions: 5 days incubation, mean ± SD, triplicate, NI = No inhibition
[7] = tested on: B. subtilis; assay: MIC and MBC by micro-broth dilution; type: cell-based; conditions: Bacillus subtilis
Procedure, shortened: (§2)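 Broth microdilution in Mueller-Hinton broth, using a two-fold test compound series over 0.125 to 128 µg/mL. Wells received 5 µL of inoculum at 10⁴–10⁵ CFU/mL, diluted from a 0.5 McFarland suspension. Each plate had growth (no compound) and sterility controls. After 24 h at 37 °C, 0.5% (w/v) triphenyl tetrazolium chloride was added for a further 24 h at 37 °C. Red colour indicated growth, and MIC/MBC were read visually.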

[8] = tested on: tested strains (pathogenic bacteria); assay: MIC and MBC by micro-broth dilution, over the tested strains; type: cell-based; conditions: for MBC: read-out: MBC values against the tested organisms; for MIC: read-out: MIC values against the tested strains
Procedure, shortened: as §2

[9] = tested on: brine shrimps nauplii; assay: Brine shrimp lethality assay; type: in vivo; conditions: brine shrimp lethality bioassay, 24 h and 48 h
Procedure, shortened: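 Test compound was dissolved in DMSO and made up to 5 ml with NaCl solution at four concentrations. Ten nauplii per vial, each concentration run three times; control vial held 10 nauplii in 5 ml seawater. Vials stood at room temperature for 24 h and 48 h. Survivors were counted under a magnifying glass, and average % mortality was calculated per concentration.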

Row | Structure (SMILES) | Diameter of inhibition zone, B. subtilis (+ve) [1] | Diameter of inhibition zone, E. coli (-ve) [2] | Diameter of inhibition zone, S. typhi (-ve) [3] | Diameter of inhibition zone, P. aeruginosa (-ve) [4] | % inhibition of fungal mycelial growth in mm (20 μg/μL), Aspergillus niger [5] | % inhibition of fungal mycelial growth in mm (20 μg/μL), Aspergillus. flavus [6] | MIC [7] | MBC [8] | MIC [8] | % death of brine shrimp (level of toxicity) [9]
1 | CC[C@H]1OC(=O)[C@H](C)[C@@H](O[C@H]2C[C@@](C)(OC)[C@@H](O)[C@H](C)O2)[C@H](C)[C@@H](O[C@@H]2O[C@H](C)C[C@H](N(C)C)[C@H]2O)[C@](C)(O)C[C@@H](C)CN(C)[C@H](C)[C@@H](O)[C@]1(C)O [Azithromycin, reference compound] | 18.5 ± 0.3 mm | **17.25 ± 0.1 mm | **18 ± 0.2 mm | **18.5 ± 0.3 mm |  |  |  |  |  | 
2 | C[C@@H]1[C@H](O)[C@@H](C)/C=C/C=C/CC/C=C/C=C/C=C/C=C/C(O[C@H]2O[C@H](C)[C@@H](O)[C@H](N)[C@@H]2O)CC2O[C@](O)(CC(O)C(O)CCC(O)CC(O)CC(O)CC(=O)O[C@H]1C)CC(O)C2C(=O)O (some centres unmarked) [Nystatin, reference compound] |  |  |  |  | **65.4 ± 1.0% | **64.1 ± 1.0% |  |  |  | 
3 | CCCCCCCCCCCC(=O)OC[C@H]1O[C@@H](n2cc(C)c(=O)[nH]c2=O)C[C@@H]1O [analog 2, 5́-O-(Lauroyl)thymidine] |  | *13.00 ± 0.1 mm | *14.50 ± 0.3 mm | *12.75 ± 0.1 mm | *60.16 ± 1.2% | *82.76 ± 1.0% | 0.125 µg/mL (≈ 0.294 µM) | 8 to 16 µg/mL (≈ 18.8 to 37.7 µM) | 0.125 to 8 µg/mL (≈ 0.294 to 18.8 µM) | 36.25%
4 | CCCCCCCCCCCC(=O)OC[C@H]1O[C@@H](n2cc(C)c(=O)[nH]c2=O)C[C@@H]1OC(=O)c1ccc(C(C)(C)C)cc1 [analog 3, 3́-O-(4-t-Butylbenzoyl)-5́-O-(lauroyl)thymidine] | 13.25 mm and 13.25 ± 0.2 mm |  | 9.75 ± 0.2 mm | *11.75 ± 0.4 mm | *65.25 ± 1.1% | *72.95 ± 1.0% |  | 8 to 16 µg/mL (≈ 13.7 to 27.4 µM) | 0.125 to 8 µg/mL (≈ 0.214 to 13.7 µM) | 
5 | CCCCCCCCCCCCCC(=O)O[C@H]1C[C@H](n2cc(C)c(=O)[nH]c2=O)O[C@@H]1COC(=O)CCCCCCCCCCC [analog 4, 5́-O-Lauroyl-3́-O-(myristoyl)thymidine] | 12.75 mm and 12.75 ± 0.1 mm | *12.5 ± 0.2 mm |  |  |  |  |  |  |  | 
6 | CCCCCCCCCCCCCCCC(=O)O[C@H]1C[C@H](n2cc(C)c(=O)[nH]c2=O)O[C@@H]1COC(=O)CCCCCCCCCCC [analog 5, 5′-O-Lauroyl-3′-O-(palmitoyl)thymidine] | 14.50 mm and 14.5 ± 0.1 mm | 9.00 ± 0.2 mm | *15.25 ± 0.2 mm | 8.50 ± 0.2 mm | 57.62 ± 1.1% | *81.55 ± 1.0% |  |  |  | 
7 | CCCCCCCCCCCC(=O)OC[C@H]1O[C@@H](n2cc(C)c(=O)[nH]c2=O)C[C@@H]1OC(=O)c1ccc(Br)cc1 [analog 6, 3́-O-(4-Bromobenzoyl)-5́-O-(lauroyl)thymidine] |  |  | 9.5 ± 0.1 mm |  |  |  |  |  |  | 38.75%
